Measured values reported in ChEMBL document CHEMBL4152363, “Andrographolide derivative as STAT3 inhibitor that protects acute liver damage in mice” (Bioorg Med Chem, 2018).
Active and inactive are the calls of the source. No cut-off for these calls is given here.

Experiments:
[1] = target: T1, Signal transducer and activator of transcription 3 (Homo sapiens, UniProt P40763); assay: Inhibition of IFNgamma-stimulated STAT3 activation in human AD293 cells incubated with IFNgamma for 16 hrs followed by compound addition measured after 24 hrs by luciferase reporter gene assay; assay type: cell-based
Summary of the method: (§1)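 AD-293 or HeLa cells in DMEM/10% FBS stimulated with 20 pg/mL IFN-γ; compound treatment 24 h; luciferase activity measured in cell extracts; EC50 derived.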

[2] = target: T1, Signal transducer and activator of transcription 3; assay: Inhibition of IFNgamma-stimulated GFP/FLAG-tagged STAT3 dimerization in human AD293 cells at 10 uM incubated for 6 hrs by Western blot analysis; assay type: cell-based
Summary of the method: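 AD-293 cells co-transfected 48 h with GFP- and FLAG-tagged STAT3 plasmids, then IFN-γ with or without compound for 6 h; 100 μg lysate (RIPA) immunoprecipitated with anti-FLAG and protein G beads; blots probed for GFP and FLAG, chemiluminescent detection.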

Mus musculus [3] = assay: Reduction in serum ALT level in CCL4-induced acute liver damage in Balb/c mouse at 30 mg/kg, po qd for 7 days measured after 16 hrs post CCL4 challenge […]; assay type: functional, organism-based
Mus musculus [4] = assay: Reduction in MMP9 mRNA expression level in CCL4-induced acute liver damage in Balb/c mouse at 30 mg/kg, po qd for 7 days measured after 16 hrs post CCL4 challenge by qRT-PCR method; assay type: functional, organism-based
Summary of the method: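 Mice given 30 mg/kg orally once daily 7 days before sc CCl4 (40% in olive oil, 10 ml/kg); livers harvested 16 h later, PBS-washed, stored at −70 °C for RNA extraction and transcript quantification; n=5, two independent experiments.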

[5] = target: T2, Signal transducer and activator of transcription 1-alpha/beta (Homo sapiens) (UniProt P42224); assay: Inhibition of IFNgamma-stimulated STAT1 phosphorylation at Tyr701 residues in human AD293 cell lysates incubated with IFNgamma followed by compound addition at 10 uM by Western blot analysis
T2 sequence (whole entry): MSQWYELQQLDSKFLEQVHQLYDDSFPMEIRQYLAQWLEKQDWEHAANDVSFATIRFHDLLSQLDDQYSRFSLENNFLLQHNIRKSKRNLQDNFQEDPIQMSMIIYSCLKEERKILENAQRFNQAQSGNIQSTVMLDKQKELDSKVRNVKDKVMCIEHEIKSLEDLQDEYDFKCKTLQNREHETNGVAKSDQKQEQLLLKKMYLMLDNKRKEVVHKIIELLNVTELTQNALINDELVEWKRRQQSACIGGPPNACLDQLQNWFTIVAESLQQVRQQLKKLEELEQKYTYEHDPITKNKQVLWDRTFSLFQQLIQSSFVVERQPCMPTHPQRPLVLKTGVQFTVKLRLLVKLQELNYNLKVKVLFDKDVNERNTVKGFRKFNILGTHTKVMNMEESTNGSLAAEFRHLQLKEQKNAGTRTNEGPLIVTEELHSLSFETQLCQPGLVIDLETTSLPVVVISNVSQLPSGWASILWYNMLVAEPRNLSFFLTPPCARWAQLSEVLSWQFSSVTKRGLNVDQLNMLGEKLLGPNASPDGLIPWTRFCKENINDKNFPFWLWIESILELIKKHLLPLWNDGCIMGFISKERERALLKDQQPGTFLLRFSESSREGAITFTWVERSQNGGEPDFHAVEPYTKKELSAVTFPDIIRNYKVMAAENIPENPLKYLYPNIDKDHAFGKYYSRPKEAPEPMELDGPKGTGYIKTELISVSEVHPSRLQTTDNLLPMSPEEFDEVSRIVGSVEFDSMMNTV
Summary of the method: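 AD-293 cells treated with 1 μg/mL IFN-γ alone or with compounds at 10 μM; phospho- and total STAT1 and STAT3 assessed by western blot; representative of at least three independent experiments.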

[6] = target: T1, Signal transducer and activator of transcription 3; assay: Inhibition of IFNgamma-stimulated STAT3 activation in human HeLa cells incubated with IFNgamma for 16 hrs followed by compound addition measured after 24 hrs by luciferase reporter gene assay; assay type: cell-based; summary of the method: as §1
Mus musculus [7] = assay: Hepatoprotective activity against CCL4-induced acute liver damage in Balb/c mouse assessed as decrease in hepatic damage at 30 mg/kg, po qd for 7 days measured after 16 hrs post CCL4 challenge by hematoxylin-eosin staining based light microscopy; assay type: functional, organism-based
Summary of the method: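 Male BalB/C mice given oral 30 mg/kg daily for 7 days, then sc CCl4 (40% in olive oil, 10 ml/kg); sacrificed 16 h later; livers fixed in 10% formaldehyde, paraffin sections stained with H&E or Masson's trichrome, light microscopy, ≥3 sections per liver; n=5, two experiments.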

Mus musculus [8] = assay: Toxicity in Balb/c mouse assessed as change in body weight at 30 mg/kg, po qd for 7 days; assay type: organism-based; details: in vivo, 168 h
Summary of the method: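 Male BalB/C mice (20–25 g, 6–8 weeks, 1-week acclimation) dosed orally 30 mg/kg once daily 7 days, then subcutaneous CCl4 (40% in olive oil, 10 ml/kg); body weight tracked during treatment; S.E.M.; two independent experiments, n=5.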

[9] = target: T1, Signal transducer and activator of transcription 3; assay: Inhibition of STAT3 in human AD293 cells assessed as decrease in TGFbeta-stimulated SMAD2/3 activation up to 10 uM incubated for 16 hrs by luciferase reporter gene assay relative to control; assay type: cell-based
Summary of the method: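 AD-293 cells carrying SMAD2/3 promoter in pGL4.20 luciferase vector, stimulated with TGF-β 100 ng/ml for 16 h with compound up to 10 µM; luciferase activity measured in cell extracts.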

[10] = target: T1, Signal transducer and activator of transcription 3; assay: Inhibition of DNA binding activity of STAT3 in human AD293 cells up to 40 uM; assay type: cell-based
Summary of the method: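 STAT3 DNA binding measured with TransAM STAT family ELISA kit per manufacturer; competition control with threefold free oligo; mean ± SD of three separate experiments.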

Mus musculus [11] = assay: Antiinflammatory activity in CCL4-induced acute liver damage Balb/c mouse model assessed as decrease in serum MCP-1 levels at 30 mg/kg, po qd for 7 days measured after 16 hrs post CCL4 challenge; assay type: functional, organism-based
Summary of the method: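 BalB/C males dosed orally 30 mg/kg daily for 7 days, then sc CCl4 (40% in olive oil, 10 ml/kg); serum collected 16 h post-CCl4 after CO2 anaesthesia, stored at −70 °C until IL-6, MCP-1 or TGF-β analysis; n=5.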

T1 sequence (P40763 whole entry): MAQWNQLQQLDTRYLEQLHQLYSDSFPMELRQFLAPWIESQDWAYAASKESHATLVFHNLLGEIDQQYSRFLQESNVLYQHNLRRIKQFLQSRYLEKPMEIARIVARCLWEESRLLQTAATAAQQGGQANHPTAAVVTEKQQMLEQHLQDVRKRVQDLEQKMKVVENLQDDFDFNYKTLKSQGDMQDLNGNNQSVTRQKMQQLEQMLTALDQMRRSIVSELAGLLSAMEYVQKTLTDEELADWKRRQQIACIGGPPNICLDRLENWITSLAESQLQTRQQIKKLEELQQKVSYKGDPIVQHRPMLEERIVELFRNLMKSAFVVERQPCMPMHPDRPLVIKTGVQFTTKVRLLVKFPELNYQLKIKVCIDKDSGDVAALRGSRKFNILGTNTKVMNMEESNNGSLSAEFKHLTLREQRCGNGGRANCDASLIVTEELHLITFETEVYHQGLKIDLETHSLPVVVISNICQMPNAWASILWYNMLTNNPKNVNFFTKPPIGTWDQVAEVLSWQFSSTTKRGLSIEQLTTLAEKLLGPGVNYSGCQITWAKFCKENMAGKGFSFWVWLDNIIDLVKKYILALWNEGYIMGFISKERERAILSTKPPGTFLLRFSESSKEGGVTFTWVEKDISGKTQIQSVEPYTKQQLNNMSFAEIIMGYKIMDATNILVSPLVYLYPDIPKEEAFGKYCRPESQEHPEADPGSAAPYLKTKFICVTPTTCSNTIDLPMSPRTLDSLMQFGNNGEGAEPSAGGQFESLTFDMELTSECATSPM

EC50 [1]: 5.99 µM | inhibition [2]: Active | inhibition [5]: inactive | EC50 [6]: 5.9 µM | inhibition [9]: < 50% | inhibition [10]: inactive
SMILES: CC(C)(C)[Si](C)(C)O[C@@H]1COC(=O)/C1=C/C[C@@H]1[C@]2(CC[C@H]3[C@@]1(C)CCC(=O)[C@@]3(C)CO)CO2
Activity (Mus musculus [3]): inactive | Activity (Mus musculus [4]): inactive | Activity (Mus musculus [7]): Active | Activity (Mus musculus [8]): Non-Toxic | Activity (Mus musculus [11]): Active
